Key:
ACHN = assay: Growth inhibition of human ACHN cells after 48 hrs by SRB assay; type: functional
How it was run: (§1)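 NCI 60-panel five-dose assay at 0.01, 0.1, 1, 10 and 100 μM. Cells in RPMI 1640 with 5% FBS and 2 mM L-glutamine, preincubated 24 h, with time-zero plates TCA-fixed. Drug exposure 48 h at 37 °C. Read by SRB staining at 515 nm. GI50 is the concentration where [(Ti−Tz)/(C−Tz)]×100 = 50, taken from log concentration versus % growth curves.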

SNB-19 = assay: Growth inhibition of human SNB19 cells after 48 hrs by SRB assay; type: functional; conditions: SNB-19, 48 h
How it was run: (§2)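 NCI-60 panel cells grown in RPMI 1640 with 5% FBS and 2 mM L-glutamine, then seeded at 5000–40,000 cells/well by doubling time and preincubated for 24 h. Compound in DMSO was tested either at 10^-5 M alone or at 0.01–100 μM in five doses, for 48 h at 37 °C. Cells were fixed with cold TCA (10% final), stained with SRB, and read at 515 nm. GI50 was taken from % growth relative to time-zero and control wells.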

TK-10 = assay: Cytotoxicity against human TK10 cells after 48 hrs by SRB assay; type: cell-based; conditions: tk-10, 48 h
How it was run: (§3)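 NCI-60 five-dose screen. Cells grown in RPMI 1640 with 5% FBS and 2 mM L-glutamine and pre-incubated 24 h; a time-zero plate is TCA-fixed. Drug added at 0.01, 0.1, 1, 10 and 100 µM (DMSO stock) for 48 h at 37 °C, 5% CO2. Fixed with cold TCA (10% final for adherent, 16% for suspension cells), stained with 0.4% SRB, A515. GI50, TGI and LC50 taken from dose-response curves.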

OVCAR-5 = assay: Cytotoxicity against human OVCAR5 cells after 48 hrs by SRB assay; type: cell-based; conditions: ovcar-5, 48 h
How it was run: (§4)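 NCI-60 five-dose screen in RPMI 1640 with 5% FBS and 2 mM L-glutamine; 5000–40,000 cells/well, 24 h pre-incubation. DMSO stocks diluted to 0.01, 0.1, 1, 10 and 100 μM final; 48 h at 37 °C, 5% CO2. Fixed with TCA (10% final adherent, 16% suspension), stained with 0.4% SRB, A515. GI50, TGI and LC50 taken from time-zero, control and test absorbances.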

CCRF-CEM = assay: Growth inhibition of human CCRF-CEM cells after 48 hrs by SRB assay; type: functional; how it was run: as §1
LOX IMVI = assay: Growth inhibition of human LOXIMVI cells after 48 hrs by SRB assay; type: functional; how it was run: as §1
A549 = assay: Growth inhibition of human A549 cells after 48 hrs by SRB assay; type: functional; conditions: A549, 48 h; how it was run: as §1
Malme-3M = assay: Cytotoxicity against human MALME-3M cells after 48 hrs by SRB assay; type: cell-based; how it was run: as §4
NCI/ADR-RES = assay: Cytotoxicity against human NCI/ADR-RES cells after 48 hrs by SRB assay; type: cell-based; how it was run: as §4
SK-MEL-28 = assay: Cytotoxicity against human SK-MEL-28 cells after 48 hrs by SRB assay; type: cell-based; conditions: sk-mel-28, 48 h; how it was run: as §4
SN12C = assay: Cytotoxicity against human SN12C cells after 48 hrs by SRB assay; type: cell-based; how it was run: as §4
HCC 2998 = assay: Cytotoxicity against human HCC2998 cells after 48 hrs by SRB assay; type: cell-based; conditions: hcc 2998, 48 h; how it was run: as §4
786-0 = assay: Growth inhibition of human 786-0 cells after 48 hrs by SRB assay; type: functional; conditions: 786-0, 48 h; how it was run: as §1
HCT-116 = assay: Growth inhibition of human HCT116 cells after 48 hrs by SRB assay; type: functional; conditions: HCT-116, 48 h; how it was run: as §1
NCI-H460 = assay: Growth inhibition of human NCI-H460 cells after 48 hrs by SRB assay; type: functional; conditions: NCI-H460, 48 h; how it was run: as §1
[1] = Cytotoxicity against human Hs 578T cells after 48 hrs by SRB assay; type: cell-based; how it was run: as §4
OVCAR-8 [2] = assay: Growth inhibition of human OVCAR8 cells after 48 hrs by SRB assay; type: functional; conditions: OVCAR-8, 48 h; how it was run: as §1
CAKI-1 = assay: Cytotoxicity against human Caki1 cells after 48 hrs by SRB assay; type: cell-based; conditions: caki-1, 48 h; how it was run: as §4
MCF7 = assay: Growth inhibition of human MCF7 cells after 48 hrs by SRB assay; type: functional; conditions: MCF7, 48 h; how it was run: as §1
HT-29 [3] = assay: Cytotoxicity against human HT-29 cells after 48 hrs by SRB assay; type: cell-based; conditions: ht-29, 48 h; how it was run: as §4
OVCAR-4 = assay: Growth inhibition of human OVCAR4 cells after 48 hrs by SRB assay; type: functional; conditions: OVCAR-4, 48 h; how it was run: as §1
SK-MEL-2 [4] = assay: Growth inhibition of human SK-MEL-2 cells after 48 hrs by SRB assay; type: functional; conditions: SK-MEL-2, 48 h; how it was run: as §2
NCI-H226 = assay: Cytotoxicity against human NCI-H226 cells after 48 hrs by SRB assay; type: cell-based; conditions: nci-h226, 48 h; how it was run: as §4
EKVX = assay: Growth inhibition of human EKVX cells after 48 hrs by SRB assay; type: functional; how it was run: as §1
SK-MEL-2 [5] = assay: Cytotoxicity against human SK-MEL-2 cells after 48 hrs by SRB assay; type: cell-based; conditions: sk-mel-2, 48 h; how it was run: as §4
HT-29 [6] = assay: Growth inhibition of human HT-29 cells after 48 hrs by SRB assay; type: functional; conditions: HT-29, 48 h; how it was run: as §1
UACC-257 = assay: Cytotoxicity against human UACC257 cells after 48 hrs by SRB assay; type: cell-based; conditions: uacc-257, 48 h; how it was run: as §3
HL-60(TB) [7] = assay: Cytotoxicity against human HL-60(TB) cells after 48 hrs by SRB assay; type: cell-based; how it was run: as §4
MDA-MB-468 = assay: Cytotoxicity against human MDA-MB-468 cells after 48 hrs by SRB assay; type: cell-based; conditions: mda-mb-468, 48 h; how it was run: as §4
SW-620 = assay: Growth inhibition of human SW620 cells after 48 hrs by SRB assay; type: functional; conditions: SW-620, 48 h; how it was run: as §2
NCI-H522 = assay: Growth inhibition of human NCI-H522 cells after 48 hrs by SRB assay; type: functional; conditions: NCI-H522, 48 h; how it was run: as §1
MOLT-4 = assay: Cytotoxicity against human MOLT4 cells after 48 hrs by SRB assay; type: cell-based; conditions: molt-4, 48 h; how it was run: as §4
OVCAR-8 [8] = assay: Cytotoxicity against human OVCAR8 cells after 48 hrs by SRB assay; type: cell-based; conditions: ovcar-8, 48 h; how it was run: as §4
K562 = assay: Cytotoxicity against human K562 cells after 48 hrs by SRB assay; type: cell-based; conditions: k562, 48 h; how it was run: as §4
HL-60(TB) [9] = assay: Growth inhibition of human HL-60(TB) cells after 48 hrs by SRB assay; type: functional; conditions: HL-60, 48 h

O=c1c2ccccc2nc(-c2ccco2)n1/N=C/c1ccccc1Cl
GI50 (ACHN): 3.12 µM
TGI (ACHN): > 100 µM
GI50 (SNB-19): 6.34 µM
TGI (SNB-19): 12.8 µM
LC50 (TK-10): > 100 µM
LC50 (OVCAR-5): > 100 µM
GI50 (CCRF-CEM): 11.8 µM
TGI (CCRF-CEM): > 100 µM
GI50 (LOX IMVI): 4.54 µM
TGI (LOX IMVI): > 100 µM
GI50 (A549): 4.78 µM
TGI (A549): > 100 µM
LC50 (Malme-3M): > 100 µM
LC50 (NCI/ADR-RES): 52.7 µM
LC50 (SK-MEL-28): > 100 µM
LC50 (SN12C): > 100 µM
LC50 (HCC 2998): > 100 µM
GI50 (786-0): 3.94 µM
TGI (786-0): 14.9 µM
GI50 (HCT-116): 3.32 µM
TGI (HCT-116): 23.6 µM
GI50 (NCI-H460): 3.45 µM
TGI (NCI-H460): 8.41 µM
LC50 [1]: > 100 µM
GI50 (OVCAR-8 [2]): 3.98 µM
TGI (OVCAR-8 [2]): 25.8 µM
LC50 (CAKI-1): > 100 µM
GI50 (MCF7): 5.29 µM
TGI (MCF7): > 100 µM
LC50 (HT-29 [3]): > 100 µM
GI50 (OVCAR-4): 1.82 µM
TGI (OVCAR-4): 6.48 µM
GI50 (SK-MEL-2 [4]): 6.86 µM
TGI (SK-MEL-2 [4]): > 100 µM
LC50 (NCI-H226): > 100 µM
GI50 (EKVX): 7.23 µM
TGI (EKVX): > 100 µM
LC50 (SK-MEL-2 [5]): > 100 µM
GI50 (HT-29 [6]): 3.42 µM
TGI (HT-29 [6]): > 100 µM
LC50 (UACC-257): > 100 µM
LC50 (HL-60(TB) [7]): > 100 µM
LC50 (MDA-MB-468): > 100 µM
GI50 (SW-620): 4.68 µM
TGI (SW-620): 12.7 µM
GI50 (NCI-H522): 2.14 µM
TGI (NCI-H522): 6.45 µM
LC50 (MOLT-4): > 100 µM
LC50 (OVCAR-8 [8]): > 100 µM
LC50 (K562): > 100 µM
GI50 (HL-60(TB) [9]): 23.8 µM
TGI (HL-60(TB) [9]): > 100 µM

— ChEMBL document CHEMBL1781959, “Synthesis and in vitro antitumor activity of substituted quinazoline and quinoxaline derivatives: search for anticancer agent” (Eur J Med Chem, 2011)
